The test system of assay [1] is VIM-2 Acinetobacter YMC07/8/B3323 growth with imipenem, OD590. As to the kind of experiment: imipenem potentiation in VIM-2 Acinetobacter isolate, late-stage follow-up, strain YMC07/8/B3323, clinical isolate, powder samples (AID 624096). Put shortly:
(§1)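 System – Acinetobacter cells in broth microdilution · Technique – OD590 turbidity · Incubation – growth of at least 18 h, aerobic, 37 °C · Medium – CAMHB · Dosing – compound two-fold series crossed with imipenem · Read-out – CLSI MIC · Probe or stimulus – imipenem, two-fold titration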

Experiment in assay [2]: as above
Particulars: VIM-2 Acinetobacter YMC07/8/B3323 growth with imipenem, OD590; measured here: max imipenem potentiation fold; stronger effect = higher value. Put shortly: as §1

As usually defined, the MIC is the lowest concentration found to suppress growth.

Values joined by “and” are separate entries in the source; they are usually repeats but may differ in a detail not shown here. Equal values may be shown once. Active and inactive are the calls of the source.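 The calls were made as follows: active = compound needing at most 10 µM to cut the imipenem dose that stops bacterial growth fourfold; inactive = the rest.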

For the compound `CN1CCN(C(=O)CN2C(=O)/C(=C/c3c(Cl)ccc(Cl)c3Cl)SC2=S)CC1`, the MIC in assay [1] is 1.56 µM and 0.781 µM. In addition, the fold potentiation in assay [2] is 16 and 32.
In the case of `CN1CCN(NC(=O)CN2C(=O)/C(=C/c3c(F)cccc3Br)SC2=S)CC1`, the MIC in assay [1] is > 50 µM (inactive). Further, the fold potentiation in assay [2] was determined as 2.
With `CN1CCN(NC(=O)CN2C(=O)/C(=C/c3c(F)cccc3C(F)(F)F)SC2=S)CC1`, the MIC in assay [1] is 3.12 µM. For the same compound, in assay [2], the fold potentiation was found to be 2.
With `O=C(O)CN1C(=O)/C(=C/c2c(Cl)ccc(C(F)(F)F)c2Cl)SC1=S`, the MIC in assay [1] was 6.25 µM. Further, the fold potentiation in assay [2] was 8.
With `CN1CCN(NC(=O)CN2C(=O)/C(=C/c3ccc4ccccc4n3)SC2=S)CC1`, the MIC in assay [1] was > 50 µM (inactive).
Consider `Cc1cc(C)c(/C=C2\SC(=S)N(CC(=O)O)C2=O)c(C)c1`, for which the MIC in assay [1] was > 50 µM (inactive).
As for `O=C(O)CN1C(=O)/C(=C/c2ccc3ccccc3n2)SC1=S`, the MIC in assay [1] was > 50 µM (inactive).
With `O=C(O)CN1C(=O)/C(=C/c2ccc(F)cc2)SC1=S`, the MIC in assay [1] was > 50 µM (inactive).
For the compound `O=C(CN1C(=O)/C(=C/c2c(Cl)cccc2Cl)SC1=S)NCc1ccccn1`, the MIC in assay [1] is 6.25 µM. Also, in assay [2], the fold potentiation came out at 16.
The matching figures for `O=C(CN1C(=O)/C(=C/c2c(Cl)cccc2Cl)SC1=S)NN1CCN(C(=O)c2ccccc2)CC1`: 3.12 µM and 16.
As to `CN1CCN(C(=O)CN2C(=O)/C(=C/c3c(Cl)cccc3Cl)SC2=S)CC1`, the MIC in assay [1] is 6.25 µM. Also, the fold potentiation in assay [2] turned out to be 16.
Regarding `CN1CCN(NC(=O)CN2C(=O)/C(=C/c3ccc(Cl)cc3)SC2=S)CC1`, the MIC in assay [1] is > 50 µM (inactive).
Consider `O=C(CN1C(=O)/C(=C/c2c(Cl)cccc2Cl)SC1=S)NN1CCCCC1`, for which the MIC in assay [1] is 3.12 µM. Further, in assay [2], the fold potentiation came to 16.
With `CN1CCN(NC(=O)C(Cc2ccc(Cl)cc2)N2C(=O)/C(=C/c3c(Cl)ccc(Cl)c3Cl)SC2=S)CC1` (stereo unspecified), the MIC in assay [1] was 1.56 µM. Further, the fold potentiation in assay [2] was determined as 32.
For the compound `CN1CCN(NC(=O)CN2C(=O)/C(=C/c3cccnc3)SC2=S)CC1`, the MIC in assay [1] is > 50 µM (inactive). Also, the fold potentiation in assay [2] was 4.
Take `CC(C)(C)OC(=O)N1CCN(NC(=O)CN2C(=O)/C(=C/c3c(Cl)ccc(Cl)c3Cl)SC2=S)CC1`: the MIC in assay [1] was 0.781 µM. Also, the fold potentiation in assay [2] was 16.
The matching figures for `CN1CCN(NC(=O)CN2C(=O)/C(=C/c3ccccc3Br)SC2=S)CC1`: > 50 µM (inactive) and 4.
Regarding `Cc1ccc(S(=O)(=O)N2CCN(NC(=O)CN3C(=O)/C(=C/c4c(Cl)cccc4Cl)SC3=S)CC2)cc1`, the MIC in assay [1] is > 25 µM (inactive).
As for `CC(C)(C)OC(=O)N1CCN(NC(=O)CN2C(=O)/C(=C/c3c(Cl)cccc3Cl)SC2=S)CC1`, in assay [1], the MIC was 3.12 µM. Moreover, the fold potentiation in assay [2] stood at 16.
On the same counts, the results for `O=C(O)CN1C(=O)/C(=C/c2ccccc2Br)SC1=S` are > 50 µM (inactive) and 2.
Consider `CN1CCN(NC(=O)CN2C(=O)/C(=C/c3c(C(F)(F)F)ccc(Cl)c3Cl)SC2=S)CC1`, for which the MIC in assay [1] is 3.12 µM. Also, in assay [2], the fold potentiation was determined as 32.
In the case of `Cc1cc(C)c(/C=C2\SC(=S)N(CC(=O)NN3CCN(C)CC3)C2=O)c(C)c1`, in assay [1], the MIC is > 25 µM (inactive). The fold potentiation in assay [2] amounted to 4.
`CC(=O)N1CCN(NC(=O)CN2C(=O)/C(=C/c3c(Cl)cccc3Cl)SC2=S)CC1`: the MIC in assay [1] was 6.25 µM. For the same compound, the fold potentiation in assay [2] stood at 32.
`O=C(CN1C(=O)/C(=C/c2c(Cl)cccc2Cl)SC1=S)NN1CCNCC1`: the MIC in assay [1] was 3.12 µM. Also, the fold potentiation in assay [2] was 16.
As for `CCN(CC)OC(=O)CN1C(=O)/C(=C/c2c(Cl)cccc2Cl)SC1=S`, the MIC in assay [1] is 12.5 µM (inactive). Besides, the fold potentiation in assay [2] was 8.
On the same counts, the results for `O=C(CN1C(=O)/C(=C/c2c(Cl)cccc2Cl)SC1=S)Nc1cccnc1` are 6.25 µM and 16.
Turning to `CN1CCN(NC(=O)CN2C(=O)/C(=C/c3c(F)c(F)c(F)c(F)c3F)SC2=S)CC1`, the MIC in assay [1] was > 50 µM (inactive). Moreover, the fold potentiation in assay [2] came to 2.
As for `O=C(O)CN1C(=O)/C(=C/c2c(F)cccc2Br)SC1=S`, the MIC in assay [1] is > 50 µM (inactive). Also, in assay [2], the fold potentiation was found to be 2.
Regarding `O=C(O)CN1C(=O)/C(=C/c2ccc([N+](=O)[O-])cc2)SC1=S`, the MIC in assay [1] was > 50 µM (inactive). Also, in assay [2], the fold potentiation amounted to 2.
For the compound `O=C(O)CN1C(=O)/C(=C/c2ccc(Cl)cc2)SC1=S`, the MIC in assay [1] was > 50 µM (inactive). For the same compound, the fold potentiation in assay [2] worked out at 2.
For `O=C(O)CN1C(=O)/C(=C/c2c(Cl)cccc2Cl)SC1=S`, the MIC in assay [1] was 12.5 µM (inactive). In assay [2], the fold potentiation came to 16.
On the same counts, the results for `CN1CCN(NC(=O)[C@H](Cc2ccccc2)N2C(=O)/C(=C/c3c(Cl)cccc3Cl)SC2=S)CC1` are > 25 µM (inactive) and 8.
With `O=C(CN1C(=O)/C(=C/c2c(Cl)cccc2Cl)SC1=S)NCc1ccncc1`, the MIC in assay [1] is 6.25 µM. For the same compound, the fold potentiation in assay [2] was found to be 16.
On the same counts, the results for `C[N+]1(OS(C)(=O)=O)CCN(NC(=O)CN2C(=O)/C(=C/c3c(Cl)ccc(Cl)c3Cl)SC2=S)CC1` are 0.195 µM and 32.
Consider `CN1CCN(NC(=O)CN2C(=O)/C(=C/c3c(Cl)ccc(C(F)(F)F)c3Cl)SC2=S)CC1`, for which the MIC in assay [1] is 3.12 µM. The fold potentiation in assay [2] amounted to 16.
Consider `CC(C)(C)OC(=O)N1CCN(C(=O)CN2C(=O)/C(=C/c3c(Cl)ccc(Cl)c3Cl)SC2=S)CC1`, for which the MIC in assay [1] is 6.25 µM. The fold potentiation in assay [2] is 16.
As for `O=C(O)CN1C(=O)/C(=C/c2c(F)cccc2Cl)SC1=S`, in assay [1], the MIC is > 50 µM (inactive). Moreover, the fold potentiation in assay [2] was determined as 2.
In the case of `O=C(CN1C(=O)/C(=C/c2c(Cl)cccc2Cl)SC1=S)NN1CCN(Cc2ccccc2)CC1`, the MIC in assay [1] was 3.12 µM.
In the case of `CC(C)N1CCN(NC(=O)CN2C(=O)/C(=C/c3c(Cl)cccc3Cl)SC2=S)CC1`, the minimal inhibitory concentration (MIC) in assay [1] was 6.25 µM. Also, in assay [2], the fold potentiation worked out at 32.
`Cc1cc(C)n(NC(=O)CN2C(=O)/C(=C/c3c(Cl)cccc3Cl)SC2=S)c(=O)c1`: the MIC in assay [1] is 1.56 µM. In assay [2], the fold potentiation turned out to be 32.
On to `O=C(O)CN1C(=O)/C(=C/c2cccnc2)SC1=S`, for which, in assay [1], the MIC is > 50 µM (inactive).
Consider `O=C(O)CN1C(=O)/C(=C/c2c(Cl)ccc(Cl)c2Cl)SC1=S`, for which the MIC in assay [1] was 6.25 µM. For the same compound, the fold potentiation in assay [2] was 16.
`O=C(CN1C(=O)/C(=C/c2c(Cl)ccc(Cl)c2Cl)SC1=S)NN1CCCCC1`: the MIC in assay [1] was 3.12 µM. In addition, in assay [2], the fold potentiation amounted to 16.
As for `O=C(O)CN1C(=O)/C(=C/c2c(C(F)(F)F)ccc(Cl)c2Cl)SC1=S`, the MIC in assay [1] is 6.25 µM. In addition, the fold potentiation in assay [2] worked out at 16.
The matching figures for `CC(C)C(C(=O)NN1CCN(C)CC1)N1C(=O)/C(=C/c2c(Cl)ccc(Cl)c2Cl)SC1=S` (stereo unspecified): 1.56 µM and 32.
For the compound `O=C(O)CN1C(=O)/C(=C/c2c(F)cccc2C(F)(F)F)SC1=S`, in assay [1], the MIC is > 25 µM (inactive). For the same compound, the fold potentiation in assay [2] stood at 2.
In the case of `O=C(O)CN1C(=O)/C(=C/c2c(F)cccc2F)SC1=S`, the MIC in assay [1] was > 50 µM (inactive). Moreover, the fold potentiation in assay [2] came to 2.
Take `CN1CCN(NC(=O)CN2C(=O)/C(=C/c3ccc([N+](=O)[O-])cc3)SC2=S)CC1`: the MIC in assay [1] was > 50 µM (inactive).
Take `CN1CCN(NC(=O)CN2C(=O)/C(=C/c3c(Cl)ccc(Cl)c3Cl)SC2=S)CC1`: the MIC in assay [1] is 0.781 µM and 1.56 µM and 0.391 µM. In addition, the fold potentiation in assay [2] is 32 and 16.
For the compound `CCOC(=O)/C=C1\SC(=S)N(CC(=O)NN2CCN(C)CC2)C1=O`, the MIC in assay [1] is > 50 µM (inactive). Besides, the fold potentiation in assay [2] stood at 2.
As to `CN1CCN(NC(=O)CN2C(=O)/C(=C/c3ccc(F)cc3)SC2=S)CC1`, the MIC in assay [1] was > 50 µM (inactive).
With `O=C(CN1C(=O)/C(=C/c2c(Cl)ccc(Cl)c2Cl)SC1=S)N1CCN(c2ccccc2Cl)CC1`, the MIC in assay [1] is > 50 µM (inactive).
As for `CN1CCN(NC(=O)CN2C(=O)/C(=C/c3c(F)cccc3Cl)SC2=S)CC1`, the MIC in assay [1] was 3.12 µM. Further, the fold potentiation in assay [2] stood at 32.
Regarding `O=C(O)CN1C(=O)/C(=C/c2c(F)c(F)c(F)c(F)c2F)SC1=S`, the MIC in assay [1] was > 50 µM (inactive). In assay [2], the fold potentiation stood at 2.
For the compound `O=C(CN1C(=O)/C(=C/c2c(Cl)cccc2Cl)SC1=S)Nc1cc([N+](=O)[O-])ccc1O`, the MIC in assay [1] was > 50 µM (inactive).
In the case of `CN1CCN(NC(=O)C(Cc2ccccc2)N2C(=O)/C(=C/c3c(Cl)ccc(Cl)c3Cl)SC2=S)CC1` (stereo unspecified), in assay [1], the MIC was 1.56 µM. For the same compound, the fold potentiation in assay [2] was 32.
On the same counts, the results for `O=C(CN1C(=O)/C(=C/c2c(Cl)ccc(Cl)c2Cl)SC1=S)NN1CCNCC1` are 0.781 µM and 32.
`CCOC(=O)/C=C1\SC(=S)N(CC(=O)O)C1=O`: the MIC in assay [1] was > 50 µM (inactive).
Turning to `O=C(CN1C(=O)/C(=C/c2c(Cl)cccc2Cl)SC1=S)NN1CCN(S(=O)(=O)c2ccc(Cl)cc2)CC1`, the MIC in assay [1] was > 50 µM (inactive). Also, the fold potentiation in assay [2] was 2.
As to `O=C(CN1C(=O)/C(=C/c2c(Cl)ccc(Cl)c2Cl)SC1=S)NCc1ccccn1`, the MIC in assay [1] was 1.56 µM. The fold potentiation in assay [2] is 16 and 32.
Consider `CN1CCN(NC(=O)CN2C(=O)/C(=C/c3c(Cl)cccc3Cl)SC2=S)CC1`, for which, in assay [1], the MIC was 3.12 µM and 6.25 µM. In assay [2], the fold potentiation was 32.
As for `CN1CCN(NC(=O)CN2C(=O)/C(=C/c3c(F)cccc3F)SC2=S)CC1`, in assay [1], the MIC was > 25 µM (inactive). Further, the fold potentiation in assay [2] is 4.

These data come from PubChem BioAssay AID624096 (The Scripps Research Institute Molecular Screening Center, 2012).
